Calls of active or inactive are those of the source. The calls are words filed in the database; no cut-off is given here.
Legend:
Cathepsin B = Cathepsin B (Homo sapiens, UniProt P07858); experiment: Inhibition of human recombinant cathepsin B after 10 mins
U-937 = experiment: Effect on neutrophil elastase protein expression in human U937 cells at 30 uM after 7 days by Western blot; format: functional, cell-based
Myeloblastin = target: T1, Myeloblastin (Homo sapiens, UniProt P24158); experiment: Inhibition of proteinase-3 in human U937 cells; format: cell-based, U-937
T1 sequence (P24158 whole entry): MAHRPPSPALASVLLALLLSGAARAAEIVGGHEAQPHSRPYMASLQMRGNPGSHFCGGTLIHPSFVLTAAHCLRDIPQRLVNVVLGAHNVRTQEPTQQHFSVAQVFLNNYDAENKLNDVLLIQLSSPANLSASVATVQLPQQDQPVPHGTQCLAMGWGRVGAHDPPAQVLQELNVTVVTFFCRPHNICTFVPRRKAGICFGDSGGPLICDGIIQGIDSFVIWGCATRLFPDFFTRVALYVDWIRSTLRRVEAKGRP

[1] = target: T2, Neutrophil elastase (Mus musculus) (UniProt Q3UP87); settings: EcoM-G, 1 uM
T2 sequence (whole entry): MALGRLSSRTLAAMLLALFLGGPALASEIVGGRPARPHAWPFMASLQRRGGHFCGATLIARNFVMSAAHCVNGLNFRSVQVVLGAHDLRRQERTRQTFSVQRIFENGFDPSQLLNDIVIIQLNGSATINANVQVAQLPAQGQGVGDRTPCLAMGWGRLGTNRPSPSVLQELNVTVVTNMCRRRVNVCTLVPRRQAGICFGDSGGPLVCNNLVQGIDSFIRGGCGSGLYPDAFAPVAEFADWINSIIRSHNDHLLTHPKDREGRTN

Procathepsin L = Procathepsin L (Homo sapiens, UniProt P07711); experiment: Inhibition of human recombinant cathepsin L after 10 mins
U-937 (Homo sapiens) = experiment: Effect on neutrophil elastase protein expression in human U937 cells at 30 uM after 7 days by Western blot
[2] = target: T3, Cathepsin G (Mus musculus) (UniProt P28293); experiment: Inhibition of cathepsin G activity in beta-estradiol differentiated mouse EcoM-G cells at 10 uM after 24 hrs in the absence of estradiol; format: cell-based
T3 sequence (whole entry): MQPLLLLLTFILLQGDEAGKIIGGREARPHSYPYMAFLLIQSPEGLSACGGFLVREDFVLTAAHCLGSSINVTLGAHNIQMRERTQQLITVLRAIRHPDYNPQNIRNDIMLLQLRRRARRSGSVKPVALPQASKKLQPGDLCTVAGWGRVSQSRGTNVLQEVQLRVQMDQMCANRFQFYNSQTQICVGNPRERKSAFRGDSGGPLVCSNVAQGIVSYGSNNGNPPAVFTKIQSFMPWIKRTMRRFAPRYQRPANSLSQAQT
In short: (§1)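 EcoM-G cells seeded without β-estradiol to differentiate. 10 μM compound or vehicle added 24 h after estrogen removal, and aliquots taken over time up to 3 days. CG activity in extracts measured with 1 mM Suc-Ala-Ala-Pro-Phe-pNA, absorbance at 405 nm over 5 min, in 100 mM Tris pH 7.5, 1 M NaCl.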

Cathepsin G [3] = target: T4, Cathepsin G (Homo sapiens, UniProt P08311); experiment: Blockade of cathepsin G processing in human U937 cells by densitometry; format: cell-based, U-937
T4 sequence (P08311 whole entry): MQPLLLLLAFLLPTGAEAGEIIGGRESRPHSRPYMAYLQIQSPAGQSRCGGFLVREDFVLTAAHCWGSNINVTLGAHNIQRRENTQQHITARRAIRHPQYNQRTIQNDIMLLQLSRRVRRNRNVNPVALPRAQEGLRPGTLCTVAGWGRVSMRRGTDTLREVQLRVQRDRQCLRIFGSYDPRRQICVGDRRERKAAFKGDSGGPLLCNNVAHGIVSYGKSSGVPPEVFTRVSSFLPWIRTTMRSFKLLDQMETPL
In short: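 U937 cells washed, plated at 2×10^6 cells/ml in methionine/glutamine-free RPMI, inhibitor or 0.5% Me₂SO added during 30 min starvation, pulsed with [³⁵S]methionine (10 μCi/ml) 30 min, re-seeded in complete medium with inhibitor and chased 3 h. Lysates bound to aprotinin-agarose 1 h at room temperature, SDS-PAGE and fluorography. CG band quantitated by densitometry as % inhibition vs vehicle.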

[4] = target: T2, Neutrophil elastase (Mus musculus); settings: EcoM-G, 1 uM; remark: listed apart in the source
[5] = target: T5, Neutrophil elastase (Homo sapiens) (UniProt P08246); settings: U-937, 1 uM
T5 sequence (whole entry): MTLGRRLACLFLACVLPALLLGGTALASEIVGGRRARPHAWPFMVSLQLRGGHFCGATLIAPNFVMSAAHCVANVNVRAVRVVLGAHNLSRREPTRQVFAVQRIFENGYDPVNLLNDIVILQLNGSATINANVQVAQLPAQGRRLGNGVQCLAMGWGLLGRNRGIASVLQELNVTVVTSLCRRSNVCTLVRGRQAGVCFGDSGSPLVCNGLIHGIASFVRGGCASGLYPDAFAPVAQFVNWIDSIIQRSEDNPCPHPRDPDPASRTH

Neutrophil elastase = target: T6, Neutrophil elastase (Mus musculus, UniProt Q3UP87); experiment: Inhibition of neutrophil elastase activation in beta-estradiol differentiated mouse EcoM-G cells after 24 hrs; format: cell-based
T6 sequence (Q3UP87 whole entry): T2 sequence (whole entry)
In short: (§2)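 EcoM-G cells (cultures <3 months old) washed and seeded at 0.5×10^6 cells/ml without β-estradiol. After 24 h, compound added in Me₂SO (final 0.5%), then cells differentiated a further 24 h, harvested and lysed. NE assayed with 400 μM MeOSuc-AAPV-AMC, CG with 1 mM Suc-AAPF-pNA (405 nm, 5 min), Pr-3 with 10 μM internally quenched substrate (ex 328/em 393 nm), all from the same lysates. IC50 from four-parameter Hill fit.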

Dipeptidyl peptidase 1 = Dipeptidyl peptidase 1 (Homo sapiens, UniProt P53634); experiment: Inhibition of human recombinant cathepsin C after 10 mins
In short: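 Recombinant human cathepsin C at 1 nM in 25 mM MES pH 6.0, 50 mM NaCl, 5 mM DTT, with 50 μM Gly-Arg-AMC (twice Km). Enzyme preincubated with inhibitor 10 min, then substrate added, at room temperature. Fluorogenic AMC release.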

Cathepsin G [6] = target: T4, Cathepsin G; experiment: Inhibition of cathepsin G in human U937 cells; format: cell-based, U-937
[7] = target: T3, Cathepsin G (Mus musculus); experiment: Inhibition of cathepsin G activity in beta-estradiol differentiated mouse EcoM-G cells at 10 uM after 3 days in the absence of estradiol; format: cell-based; in short: as §1
Cathepsin G [8] = target: T7, Cathepsin G (Mus musculus, UniProt P28293); experiment: Inhibition of cathepsin G activation in beta-estradiol differentiated mouse EcoM-G cells after 24 hrs; format: cell-based; in short: as §2
T7 sequence (P28293 whole entry): T3 sequence (whole entry)

Chain of Dipeptidyl peptidase 1 (P53634 25-134 limits assumed): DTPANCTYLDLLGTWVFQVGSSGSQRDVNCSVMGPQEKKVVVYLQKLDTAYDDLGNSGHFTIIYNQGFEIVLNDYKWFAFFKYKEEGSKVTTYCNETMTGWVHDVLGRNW
Chain of Dipeptidyl peptidase 1 (P53634 231-394 limits assumed): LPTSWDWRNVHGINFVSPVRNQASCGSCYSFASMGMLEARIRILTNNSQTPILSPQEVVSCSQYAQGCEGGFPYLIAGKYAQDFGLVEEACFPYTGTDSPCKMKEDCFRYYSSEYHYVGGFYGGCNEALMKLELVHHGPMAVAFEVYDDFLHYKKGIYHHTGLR
Chain of Dipeptidyl peptidase 1 (P53634 395-463 limits assumed): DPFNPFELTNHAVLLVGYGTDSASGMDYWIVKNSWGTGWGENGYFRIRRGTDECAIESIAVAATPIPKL
Chain of Procathepsin L (P07711 whole entry): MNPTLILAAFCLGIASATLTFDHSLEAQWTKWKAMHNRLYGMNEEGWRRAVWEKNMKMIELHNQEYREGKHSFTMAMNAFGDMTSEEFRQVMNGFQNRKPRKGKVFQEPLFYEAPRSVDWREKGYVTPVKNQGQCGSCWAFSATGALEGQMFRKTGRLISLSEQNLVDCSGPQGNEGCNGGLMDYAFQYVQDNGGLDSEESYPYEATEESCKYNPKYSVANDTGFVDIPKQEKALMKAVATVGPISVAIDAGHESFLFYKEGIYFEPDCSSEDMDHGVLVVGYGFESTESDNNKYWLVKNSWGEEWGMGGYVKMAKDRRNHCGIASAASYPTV

IC50 (Cathepsin B): > 50000 nM
IC50 (Myeloblastin): > 50000 nM
inhibition [1]: > 90%
IC50 (Procathepsin L): 5400 nM
Activity [2]: Active
IC50 (Cathepsin G [3]): 150 nM
inhibition [4]: 80%
inhibition [5]: > 90%
IC50 (Neutrophil elastase): 160 nM
IC50 (Dipeptidyl peptidase 1): 14 nM
IC50 (Cathepsin G [6]): > 50000 nM
Activity [7]: Active
IC50 (Cathepsin G [8]): 480 nM
Compound: N#C[C@@]1(NC(=O)[C@@H](N)Cc2cccs2)C[C@@H]1c1ccccc1.O=C(O)C(F)(F)F
Activity (U-937): inactive
Activity (U-937 (Homo sapiens)): inactive
